Experimental data taken from ChEMBL document CHEMBL3870358, “Covalent Guanosine Mimetic Inhibitors of G12C KRAS” (ACS Med Chem Lett, 2017).

What was measured:
[1] = Binding affinity to Mg2+ ion assessed as compound concentration required to reach Mg2+ dependent shift plateau by 31P NMR analysis
[2] = Binding affinity to Mg2+ ion assessed as compound concentration required to show half maximal Mg2+ dependent shift by 31P NMR analysis
[3] = test system: GTPase KRas (Homo sapiens), P01116 [G12C]; test: Binding affinity to GMP-stabilized FLAG-tagged KRAS G12C mutant (unknown origin) assessed as ratio of Kinact to Ki using desthiobiotin-GTP probe by alphascreen assay
How it was run: (§1)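 Nucleotide-free purified KRAS G12C, stabilized with excess GMP, incubated with compound. Remaining enzyme then labeled by a GTP-desthiobiotin acyl phosphate probe that reacts with Lys16, and detected with AlphaScreen reagents. Reaction rates were plotted against compound concentration and fit to kobs = kinact[I]/(Ki + [I]) to estimate kinact and Ki.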

[4] = test system: GTPase KRas (Homo sapiens), P01116 [G12C]; test: Binding affinity to recombinant GDP-loaded KRAS G12C mutant (unknown origin) assessed as half life at 115 uM by CPM-probe based fluorescence assay
How it was run: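 Chemosensor competition assay. Purified recombinant GDP-loaded KRAS G12C incubated with compound, then probed at several time points with a probe detecting free unreacted Cys12 thiol. Read-out combines GDP displacement kinetics with covalent inactivation.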

[5] = molecular target: GTPase KRas (Homo sapiens, UniProt P01116, G12C); test: Binding affinity to GMP-stabilized FLAG-tagged KRAS G12C mutant (unknown origin) using desthiobiotin-GTP probe by alphascreen assay
How it was run: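 Nucleotide-free recombinant KRAS G12C purified and stabilised with excess GMP, incubated with compound, then probed with GTP-desthiobiotin acyl phosphate probe (reacts with Lys16). Desthiobiotinylated protein detected by AlphaScreen (ActivAlpha). Observed reaction rates plotted against compound concentration and fit to kobs = kinact[I]/(Ki + [I]) to extract kinact and Ki.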

[6] = test system: GTPase KRas (Homo sapiens), P01116 [G12C]; test: Binding affinity to GMP-stabilized FLAG-tagged KRAS G12C mutant (unknown origin) assessed as inactivation constant using desthiobiotin-GTP probe by alphascreen assay; how it was run: as §1

GTPase KRas (Homo sapiens), P01116 [G12C], sequence (P01116 whole entry G12C): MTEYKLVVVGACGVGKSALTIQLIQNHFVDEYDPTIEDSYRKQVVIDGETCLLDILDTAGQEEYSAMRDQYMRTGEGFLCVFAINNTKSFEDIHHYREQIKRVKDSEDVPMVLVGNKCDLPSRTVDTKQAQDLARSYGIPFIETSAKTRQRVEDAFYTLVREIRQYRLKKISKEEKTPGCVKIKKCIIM
GTPase KRas, sequence (P01116 whole entry G12C): as above

Nc1nc2c(ncn2[C@@H]2O[C@H](COP(=O)(O)OP(=O)(O)O)[C@@H](O)[C@H]2O)c(=O)[nH]1
Activity [1]: 2 equiv
Activity [2]: 0.5 equiv

Nc1nc2c(ncn2[C@@H]2O[C@H](COP(=O)(O)C(F)P(=O)(O)OCCNC(=O)CCl)[C@@H](O)[C@H]2O)c(=O)[nH]1 (mixture of isomers)
Ratio [3]: 0.03 min⁻¹ µM⁻¹
T1/2 [4]: 6.6 h
Ki [5]: 8000 nM
Kinact [6]: 0.21 min⁻¹

Nc1nc2c(ncn2[C@@H]2O[C@H](COP(=O)(O)C(F)(F)P(=O)(O)OCCCNC(=O)CCl)[C@@H](O)[C@H]2O)c(=O)[nH]1
Ratio [3]: 0.8 min⁻¹ µM⁻¹
Activity [2]: < 20 equiv
T1/2 [4]: 1.06 h
Ki [5]: 382 nM
Kinact [6]: 0.3 min⁻¹

Nc1nc2c(ncn2[C@@H]2O[C@H](COP(=O)(O)OP(=O)(O)OCCNC(=O)CCl)[C@@H](O)[C@H]2O)c(=O)[nH]1
Ratio [3]: 95 min⁻¹ µM⁻¹
T1/2 [4]: 0.68 h
Ki [5]: 9 nM
Kinact [6]: 0.86 min⁻¹

Nc1nc2c(ncn2[C@@H]2O[C@H](COP(=O)(O)CP(=O)(O)OC3CCN(C(=O)CCl)C3)[C@@H](O)[C@H]2O)c(=O)[nH]1 (stereo not given in full)
Ratio [3]: 2.4 min⁻¹ µM⁻¹
T1/2 [4]: 1.1 h
Ki [5]: 920 nM
Kinact [6]: 2.2 min⁻¹

C=CC(=O)NCCOP(=O)(O)OP(=O)(O)OC[C@H]1O[C@@H](n2cnc3c(=O)[nH]c(N)nc32)[C@H](O)[C@@H]1O
Ratio [3]: 7.6 min⁻¹ µM⁻¹
T1/2 [4]: 0.6 h
Ki [5]: 280 nM
Kinact [6]: 2.12 min⁻¹

CC(C)(CNC(=O)CCl)COP(=O)(O)CP(=O)(O)OC[C@H]1O[C@@H](n2cnc3c(=O)[nH]c(N)nc32)[C@H](O)[C@@H]1O
Ratio [3]: 0.028 min⁻¹ µM⁻¹
T1/2 [4]: 20 h
Ki [5]: 5000 nM
Kinact [6]: 0.14 min⁻¹

Nc1nc2c(ncn2[C@@H]2O[C@H](COS(=O)(=O)NC(=O)OCCNC(=O)CCl)[C@@H](O)[C@H]2O)c(=O)[nH]1
Ratio [3]: 0.05 min⁻¹ µM⁻¹
T1/2 [4]: 9.5 h
Ki [5]: 5000 nM
Kinact [6]: 0.24 min⁻¹

Nc1nc2c(ncn2[C@@H]2O[C@H](COP(=O)(O)CP(=O)(O)OC3CCCN(C(=O)CCl)C3)[C@@H](O)[C@H]2O)c(=O)[nH]1 (mixture of isomers)
Ratio [3]: 0.16 min⁻¹ µM⁻¹
T1/2 [4]: 12 h
Ki [5]: 3500 nM
Kinact [6]: 0.55 min⁻¹

Nc1nc2c(ncn2[C@@H]2O[C@H](COP(=O)(O)C(F)(F)P(=O)(O)OCCNC(=O)CCl)[C@@H](O)[C@H]2O)c(=O)[nH]1
Ratio [3]: 0.9 min⁻¹ µM⁻¹
T1/2 [4]: 4.2 h
Ki [5]: 380 nM
Kinact [6]: 0.365 min⁻¹

Nc1nc2c(ncn2[C@@H]2O[C@H](COP(=O)(O)CC(=O)OCCNC(=O)CCl)[C@@H](O)[C@H]2O)c(=O)[nH]1
Ratio [3]: 0.003 min⁻¹ µM⁻¹
T1/2 [4]: 84 h
Ki [5]: 15200 nM
Kinact [6]: 0.055 min⁻¹

Nc1nc2c(ncn2[C@@H]2O[C@H](COC(=O)CS(=O)(=O)NCCNC(=O)CCl)[C@@H](O)[C@H]2O)c(=O)[nH]1
T1/2 [4]: 24 h
Ki [5]: > 10000 nM

Nc1nc2c(ncn2[C@@H]2O[C@H](COP(=O)(O)CS(=O)(=O)NCCNC(=O)CCl)[C@@H](O)[C@H]2O)c(=O)[nH]1
Ratio [3]: 0.2 min⁻¹ µM⁻¹
T1/2 [4]: 2.3 h
Ki [5]: 1600 nM
Kinact [6]: 0.33 min⁻¹

COC(=O)/C=C/CCCOP(=O)(O)CP(=O)(O)OC[C@H]1O[C@@H](n2cnc3c(=O)[nH]c(N)nc32)[C@H](O)[C@@H]1O
T1/2 [4]: 120 h
Ki [5]: > 20000 nM

Nc1nc2c(ncn2[C@@H]2O[C@H](COP(=O)(O)OP(=O)(O)OP(=O)(O)O)[C@@H](O)[C@H]2O)c(=O)[nH]1
Activity [1]: 2 equiv
Activity [2]: 0.5 equiv

Nc1nc2c(ncn2[C@@H]2O[C@H](COC(=O)CP(=O)(O)OCCNC(=O)CCl)[C@@H](O)[C@H]2O)c(=O)[nH]1
Ratio [3]: 0.02 min⁻¹ µM⁻¹
T1/2 [4]: 47 h
Ki [5]: 2200 nM
Kinact [6]: 0.053 min⁻¹

Nc1nc2c(ncn2[C@@H]2O[C@H](COP(=O)(O)CP(=O)(O)O[C@@H]3CC[C@H](NC(=O)CCl)C3)[C@@H](O)[C@H]2O)c(=O)[nH]1 (mixture of isomers)
Ratio [3]: 0.02 min⁻¹ µM⁻¹
T1/2 [4]: 42 h
Ki [5]: 50000 nM
Kinact [6]: 1 min⁻¹

Nc1nc2c(ncn2[C@@H]2O[C@H](CNc3c(NCCCNC(=O)CCl)c(=O)c3=O)[C@@H](O)[C@H]2O)c(=O)[nH]1
T1/2 [4]: 13 h
Ki [5]: > 25000 nM

Nc1nc2c(ncn2[C@@H]2O[C@H](COP(=O)(O)CP(=O)(O)O[C@@H]3CC[C@@H](NC(=O)CCl)C3)[C@@H](O)[C@H]2O)c(=O)[nH]1 (mixture of isomers)
Ratio [3]: 0.06 min⁻¹ µM⁻¹
T1/2 [4]: 64 h
Ki [5]: 36000 nM
Kinact [6]: 2.3 min⁻¹

Nc1nc2c(ncn2[C@@H]2O[C@H](COP(=O)(O)CP(=O)(O)OCCCNC(=O)CCl)[C@@H](O)[C@H]2O)c(=O)[nH]1
Ratio [3]: 0.2 min⁻¹ µM⁻¹
T1/2 [4]: 2.5 h
Ki [5]: 374 nM
Kinact [6]: 0.07 min⁻¹

Nc1nc2c(ncn2[C@@H]2O[C@H](COP(=O)(O)CP(=O)(O)OCCNC(=O)CCl)[C@@H](O)[C@H]2O)c(=O)[nH]1
Ratio [3]: 0.02 min⁻¹ µM⁻¹
T1/2 [4]: 2.1 h
Ki [5]: 2700 nM
Kinact [6]: 0.06 min⁻¹
